Experiments:
hsPLA2-G-V = molecular target: T1, hsPLA2-G-V (Homo sapiens, UniProt P39877); assay: Anti-phospholipases colorimetric assay, hsPLA2-G-V; format: biochemical
T1 sequence (P39877 21-138): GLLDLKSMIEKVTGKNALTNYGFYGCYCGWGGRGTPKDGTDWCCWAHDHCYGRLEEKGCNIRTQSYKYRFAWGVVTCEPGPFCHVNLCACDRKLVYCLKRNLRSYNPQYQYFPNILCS
In short: (§1)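 Test compound solutions (5−50 μg/mL) mixed with hsPLA2 solution (20 μg/mL, stock) and held 20 min at room temperature. Substrate added: 3.5 mM lecithin, 10 mM CaCl2, 3 mM sodium taurodeoxycholate, 100 mM NaCl, 0.055 mM phenol red, pH 7.6. Hydrolysis followed at 558 nm for 5 min. Percent inhibition taken against a no-compound control; IC50 from standard calibration curves.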

cathepsin-B = cathepsin-B (Homo sapiens, UniProt P07858); assay: Anti-proteases assay; format: biochemical
In short: (§2)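 Enzyme preincubated with test compound (5−75 μg/mL) for 15 min at 37 °C, then 1% casein substrate added for 30 min at 37 °C. Reaction stopped with 5% trichloroacetic acid and centrifuged (12,000 rpm, 15 min). Filtrate absorbance read at 280 nm. Percent inhibition taken against control; IC50 from standard curve. Protease inhibitor cocktail was the positive control.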

α-amylase = molecular target: T2, α-amylase (Homo sapiens, UniProt P04746); assay: In vitro α-amylase inhibitory activity; format: biochemical
T2 sequence (P04746 16-511): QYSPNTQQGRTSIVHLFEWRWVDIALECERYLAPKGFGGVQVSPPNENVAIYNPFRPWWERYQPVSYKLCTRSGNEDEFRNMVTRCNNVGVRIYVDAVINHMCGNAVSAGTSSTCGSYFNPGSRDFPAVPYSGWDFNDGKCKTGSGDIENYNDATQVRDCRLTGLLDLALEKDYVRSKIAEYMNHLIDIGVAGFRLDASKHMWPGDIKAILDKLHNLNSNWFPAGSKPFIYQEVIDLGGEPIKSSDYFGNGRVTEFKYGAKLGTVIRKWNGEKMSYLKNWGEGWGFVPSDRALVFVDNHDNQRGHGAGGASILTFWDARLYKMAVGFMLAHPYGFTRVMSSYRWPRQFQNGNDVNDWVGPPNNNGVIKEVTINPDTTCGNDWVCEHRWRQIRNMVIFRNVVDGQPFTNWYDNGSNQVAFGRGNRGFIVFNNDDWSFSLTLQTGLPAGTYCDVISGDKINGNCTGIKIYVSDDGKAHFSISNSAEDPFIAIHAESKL
In short: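 Labtest amylase substrate (diluted 1:1 in water) added; first read at 620 nm after 8 min. Final read after another 5 min at 37 °C. Inhibition calculated from the change between initial and final absorbance relative to control; IC50 from standard curve.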

α-glucosidase = α-glucosidase (Saccharomyces cerevisiae, UniProt P53341); assay: In vitro α-glucosidase inhibitory activity; format: biochemical, Saccharomyces cereviseae
Sequence of α-glucosidase (P53341 whole entry): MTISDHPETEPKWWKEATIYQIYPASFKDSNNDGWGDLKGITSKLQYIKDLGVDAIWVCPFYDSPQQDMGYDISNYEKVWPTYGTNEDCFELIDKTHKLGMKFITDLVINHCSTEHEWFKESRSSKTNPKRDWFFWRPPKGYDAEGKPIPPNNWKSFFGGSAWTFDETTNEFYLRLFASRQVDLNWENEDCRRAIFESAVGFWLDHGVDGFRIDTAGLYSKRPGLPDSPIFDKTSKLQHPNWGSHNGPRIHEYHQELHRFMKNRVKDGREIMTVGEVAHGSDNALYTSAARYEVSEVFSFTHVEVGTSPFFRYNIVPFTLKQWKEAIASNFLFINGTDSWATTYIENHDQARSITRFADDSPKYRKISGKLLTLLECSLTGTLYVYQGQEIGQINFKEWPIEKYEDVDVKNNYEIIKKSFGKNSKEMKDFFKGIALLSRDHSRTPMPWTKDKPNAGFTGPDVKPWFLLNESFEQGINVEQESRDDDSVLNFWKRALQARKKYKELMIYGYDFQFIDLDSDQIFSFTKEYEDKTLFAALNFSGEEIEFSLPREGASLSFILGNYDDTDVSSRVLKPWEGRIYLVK

xanthine oxidoreductase = xanthine oxidoreductase (Bos taurus, UniProt P80457); assay: In vitro xanthine oxidoreductase inhibitory activity; format: biochemical
Sequence of xanthine oxidoreductase (P80457 2-1332 limits assumed): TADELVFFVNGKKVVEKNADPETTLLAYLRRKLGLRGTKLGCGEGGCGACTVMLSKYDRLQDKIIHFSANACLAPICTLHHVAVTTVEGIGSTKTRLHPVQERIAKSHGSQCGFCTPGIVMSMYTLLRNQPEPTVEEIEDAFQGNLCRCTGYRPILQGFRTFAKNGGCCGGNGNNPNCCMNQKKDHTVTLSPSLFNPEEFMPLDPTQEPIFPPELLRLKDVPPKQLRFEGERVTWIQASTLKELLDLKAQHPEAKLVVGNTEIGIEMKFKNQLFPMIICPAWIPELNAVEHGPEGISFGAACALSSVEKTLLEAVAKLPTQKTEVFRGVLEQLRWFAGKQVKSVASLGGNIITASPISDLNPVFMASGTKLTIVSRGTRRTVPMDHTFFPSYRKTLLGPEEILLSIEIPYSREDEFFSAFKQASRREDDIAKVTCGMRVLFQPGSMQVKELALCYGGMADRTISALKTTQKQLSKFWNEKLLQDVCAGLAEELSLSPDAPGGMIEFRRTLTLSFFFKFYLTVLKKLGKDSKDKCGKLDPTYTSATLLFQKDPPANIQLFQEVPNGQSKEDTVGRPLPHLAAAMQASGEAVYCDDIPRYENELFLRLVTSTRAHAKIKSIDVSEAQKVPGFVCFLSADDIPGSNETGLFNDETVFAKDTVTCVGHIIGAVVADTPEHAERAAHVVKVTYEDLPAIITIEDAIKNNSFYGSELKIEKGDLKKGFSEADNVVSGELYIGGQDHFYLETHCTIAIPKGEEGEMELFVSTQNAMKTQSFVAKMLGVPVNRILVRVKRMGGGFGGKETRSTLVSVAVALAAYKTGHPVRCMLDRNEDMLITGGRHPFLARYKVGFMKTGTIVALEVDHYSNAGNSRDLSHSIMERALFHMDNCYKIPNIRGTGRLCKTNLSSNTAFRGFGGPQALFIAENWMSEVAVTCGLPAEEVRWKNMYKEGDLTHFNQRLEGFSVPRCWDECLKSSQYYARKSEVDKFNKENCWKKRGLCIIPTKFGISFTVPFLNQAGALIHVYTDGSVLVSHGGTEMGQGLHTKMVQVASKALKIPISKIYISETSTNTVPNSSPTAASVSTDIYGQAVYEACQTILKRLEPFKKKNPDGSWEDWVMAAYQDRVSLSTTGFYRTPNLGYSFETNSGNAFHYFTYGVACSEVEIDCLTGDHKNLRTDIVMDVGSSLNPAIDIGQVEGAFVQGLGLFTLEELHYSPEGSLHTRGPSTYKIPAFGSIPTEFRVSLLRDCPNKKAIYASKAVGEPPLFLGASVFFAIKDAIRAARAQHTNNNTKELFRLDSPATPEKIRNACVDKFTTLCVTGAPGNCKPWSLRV

LoVo cells = assay: Cytotoxicity assay; format: cell-based; conditions: Homo sapiens, 24 h; for viability at 200 µg/mL: read-out: % of Viable cells, LoVo cell line of CRC; for IC50: read-out: IC50 LoVo cell line of CRC
In short: (§3)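 Cells exposed 24 h at 37 °C in 5% CO2 to test compound (final 25, 50, 75, 100, 200, 400 μg/mL) in DMEM with 10% FBS. Lactate dehydrogenase released into supernatant measured by end-point assay, OD 550 nm. Viability expressed as percent of medium-only control; 0.1% Triton X-100 was the positive control. Single-point viability at 200 μg/mL, mean ± SD (n = 2). IC50 from viability-versus-concentration plot.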

hsPLA2-G-IIA = molecular target: T3, hsPLA2-G-IIA (Homo sapiens, UniProt P14555); assay: Anti-phospholipases colorimetric assay, hsPLA2-G-IIA; format: biochemical
T3 sequence (P14555 21-144): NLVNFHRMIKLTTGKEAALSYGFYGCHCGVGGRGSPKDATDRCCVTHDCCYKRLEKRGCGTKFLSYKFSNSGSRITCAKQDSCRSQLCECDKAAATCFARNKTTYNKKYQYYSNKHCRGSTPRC

HCT-116 cells = assay: Cytotoxicity assay; format: cell-based; conditions: Homo sapiens, HCT-116, 24 h, read-out: IC50 HCT-116 cell line of CRC
In short: as §3

hsPLA2-G-X = molecular target: T4, hsPLA2-G-X (Homo sapiens, UniProt O15496); assay: Anti-phospholipases colorimetric assay, hsPLA2-G-X; format: biochemical
T4 sequence (O15496 43-165): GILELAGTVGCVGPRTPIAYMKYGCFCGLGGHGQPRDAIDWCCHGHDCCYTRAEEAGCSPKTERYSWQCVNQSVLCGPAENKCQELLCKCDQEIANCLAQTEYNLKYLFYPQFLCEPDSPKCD
In short: as §1

thrombin = thrombin (Homo sapiens, UniProt P00734); assay: Anti-proteases assay; format: biochemical
trypsin = molecular target: T5, trypsin (Bos taurus, UniProt P00760); assay: Anti-proteases assay; format: biochemical
T5 sequence (P00760 24-246): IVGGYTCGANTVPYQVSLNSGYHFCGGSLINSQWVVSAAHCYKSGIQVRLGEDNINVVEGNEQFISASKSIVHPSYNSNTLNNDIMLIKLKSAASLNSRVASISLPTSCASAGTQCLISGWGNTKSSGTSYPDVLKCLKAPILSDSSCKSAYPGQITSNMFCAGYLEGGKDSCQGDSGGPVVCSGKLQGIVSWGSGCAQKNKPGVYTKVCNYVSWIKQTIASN
In short: as §2

collagenase = assay: Anti-proteases assay; format: biochemical; conditions: mean of two determinations ± SD
In short: as §2

Question: `O=c1c2ccccc2[nH]c(=S)n1-c1ccccc1` [Compound 9, 2-Mercapto-3-phenyl-3H-quinazolin-4-one] was tested. Which IC50 (hsPLA2-G-V) did it give?
Answer: 151 ± 2.12 µM

Question: For `COc1ccc2cc(/C=N/n3c(C)nc4ccc(Br)cc4c3=O)ccc2c1` [Compound 3f, (E)-6-Bromo-3-[((6-methoxynaphthalen-2-yl)methylene)amino]-2-methylquinazolin-4(3H)-one], which IC50 (cathepsin-B) is on record?
Answer: 132 µM

Question: What about the IC50 (α-amylase) of the same compound?
Answer: 310 ± 10 µM

Question: What about the IC50 (α-glucosidase) of the same compound?
Answer: 12.4 ± 0.83 µM

Question: What about the IC50 (xanthine oxidoreductase) of the same compound?
Answer: 7.34 ± 0.33 µM

Question: What about the viability at 200 µg/mL (LoVo cells) of the same compound?
Answer: 58 ± 4.24%

Question: How did the IC50 (hsPLA2-G-IIA) turn out when `Cc1nc2ccccc2c(=O)n1NC(=O)CSc1nc2ccccc2c(=O)n1-c1ccccc1` [Compound 10, N-(2-Methyl-4-oxo-4H-quinazolin-3-yl)-2-(4-oxo-3-phenyl-3,4-dihydroquinazolin-2-ylsulfanyl)acetamide] was run?
Answer: 13.8 ± 2.12 µM

Question: And the IC50 (hsPLA2-G-V)?
Answer: 14.7 ± 0.42 µM

Question: And the viability at 200 µg/mL (LoVo cells)?
Answer: 22 ± 1.41%

Question: What about the IC50 (LoVo cells) of the same compound?
Answer: 273 ± 9.04 µM

Question: And the IC50 (HCT-116 cells)?
Answer: 230 ± 9.04 µM

Question: `Cc1nc2ccc(Cl)cc2c(=O)n1NC(=O)CCl` [Compound 7b, 2-Chloro-N-(6-chloro-2-methyl-4-oxo-4H-quinazolin-3-yl)acetamide] was tested. Which IC50 (cathepsin-B) did it give?
Answer: 31.5 µM

Question: And the IC50 (hsPLA2-G-IIA)?
Answer: 127 ± 2.12 µM

Question: How did the IC50 (α-amylase) turn out when `O=c1c(O)c(-c2ccc(O)c(O)c2)oc2cc(O)cc(O)c12` [Quercetin, quercetin, reference compound] was run?
Answer: 407 ± 2.83 µM

Question: How did the IC50 (α-amylase) turn out when `COc1cc(/C=N/n2c(C)nc3ccc(Br)cc3c2=O)ccc1OCc1ccc(Cl)cc1` [Compound 5, (E)-6-Bromo-3-{[4-(4-chlorobenzyloxy)-3-methoxybenzylidene]amino}-2-methyl-3H-quinazolin-4-one] was run?
Answer: 358 ± 4.95 µM

Question: What about the IC50 (α-glucosidase) of the same compound?
Answer: 13.7 ± 1.41 µM

Question: How did the IC50 (α-amylase) turn out when `COc1cc(NCC(=O)Nn2c(C)nc3ccc(Cl)cc3c2=O)cc(OC)c1OC` [Compound 12, N-(6-Chloro-2-methyl-4-oxo-4H-quinazolin-3-yl)-2-(3,4,5-trimethoxyphenylamino)acetamide] was run?
Answer: 401 ± 6.36 µM

Question: Which results are given for `COc1cc(/C=N/n2c(C)nc3ccc(Br)cc3c2=O)ccc1O` [Compound 3g, (E)-6-Bromo-3-[(4-hydroxy-3-methoxybenzylidene)amino]-2-methyl-3H-quinazolin-4-one]?
Answer: IC50 (hsPLA2-G-V): 22.3 ± 0.92 µM; IC50 (hsPLA2-G-X): 14.5 ± 0.92 µM; viability at 200 µg/mL (LoVo cells): 16.8 ± 0.35%; IC50 (LoVo cells): 206 ± 7.29 µM; IC50 (HCT-116 cells): 285 ± 9.11 µM

Question: For `Cc1nc2ccc(Br)cc2c(=O)n1/N=C/c1ccc(C(=O)O)cc1` [Compound 3b, (E)-4-[(6-Bromo-2-methyl-4-oxo-4H-quinazolin-3-ylimino)methyl]benzoic acid], which IC50 (α-amylase) is on record?
Answer: 264 ± 11 µM

Question: For `Cc1nc2ccc(Cl)cc2c(=O)n1NC1=NC(=O)CS1` [Compound 8, 6-Chloro-2-methyl-3-(4-oxo-4,5-dihydrothiazol-2-ylamino)-3H-quinazolin-4-one], which IC50 (thrombin) is on record?
Answer: 0.729 µM

Question: And the IC50 (trypsin)?
Answer: 1.78 µM

Question: And the viability at 200 µg/mL (LoVo cells)?
Answer: 13.5 ± 0.71%

Question: And the IC50 (LoVo cells)?
Answer: 319 ± 11.4 µM

Question: And the IC50 (HCT-116 cells)?
Answer: 449 ± 11.5 µM

Question: With `COc1cc(/C=N/n2c(C)nc3ccc(C)cc3c2=O)cc([N+](=O)[O-])c1O` [Compound 3d, (E)-3-[(4-Hydroxy-3-methoxy-5-nitrobenzylidene)amino]-2,6-dimethylquinazolin-4(3H)-one] as the compound, how does the “mean IC50 against Collagenase” value (collagenase) read?
Answer: 57.83 ± 2.69 µg/mL

Question: And the IC50 (hsPLA2-G-X)?
Answer: 21.4 ± 2.31 µM

Question: And the IC50 (α-amylase)?
Answer: 375 ± 11.5 µM

Question: What about the viability at 200 µg/mL (LoVo cells) of the same compound?
Answer: 90.5 ± 3.54%
